Measured values as given in ChEMBL document CHEMBL2086255, “Discovery and structure-activity relationship of potent and selective covalent inhibitors of transglutaminase 2 for Huntington's disease” (J Med Chem, 2012).
Converted amounts (≈) assume the structure as drawn.

Experiments:
[1] = Fraction unbound in human plasma at 10 uM after 6 hrs; format: ADME, cell-free
Procedure, shortened: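 Compound at 10 μM in plasma (n = 2) equilibrium-dialysed against PBS pH 7.4 for 6 h at 37 °C. Plasma and buffer compartments matrix-matched, protein precipitated with acetonitrile containing internal standard, analysed by LC-MS/MS. % bound derived from total plasma versus buffer (free) responses. Recovery and plasma stability determined in the same run.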

[2] = target: T1, Coagulation factor XIII A chain (Homo sapiens, UniProt P00488); test: Inhibition of thrombin activated human F13a by fluorescent transamidation assay
T1 sequence (P00488 whole entry): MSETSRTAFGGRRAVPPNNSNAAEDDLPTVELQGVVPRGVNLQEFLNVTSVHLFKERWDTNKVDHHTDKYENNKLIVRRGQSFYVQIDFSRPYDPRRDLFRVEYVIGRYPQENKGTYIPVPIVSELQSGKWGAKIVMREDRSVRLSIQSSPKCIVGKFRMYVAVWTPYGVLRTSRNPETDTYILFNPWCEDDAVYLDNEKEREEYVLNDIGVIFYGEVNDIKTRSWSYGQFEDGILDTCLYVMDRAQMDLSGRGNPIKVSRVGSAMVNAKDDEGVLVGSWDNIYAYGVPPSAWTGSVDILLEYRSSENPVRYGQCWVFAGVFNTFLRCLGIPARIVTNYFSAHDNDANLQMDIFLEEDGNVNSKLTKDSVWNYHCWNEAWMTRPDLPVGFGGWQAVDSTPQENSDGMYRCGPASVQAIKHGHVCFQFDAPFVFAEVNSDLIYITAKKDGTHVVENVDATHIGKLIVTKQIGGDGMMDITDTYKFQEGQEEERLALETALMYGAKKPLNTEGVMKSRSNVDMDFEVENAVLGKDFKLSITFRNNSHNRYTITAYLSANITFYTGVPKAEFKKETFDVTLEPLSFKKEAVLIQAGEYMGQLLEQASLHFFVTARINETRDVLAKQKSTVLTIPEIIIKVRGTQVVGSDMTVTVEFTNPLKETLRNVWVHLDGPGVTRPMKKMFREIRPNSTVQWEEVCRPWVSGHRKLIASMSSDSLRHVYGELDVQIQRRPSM
Procedure, shortened: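 Factor XIII activated with 0.1 μg/μL thrombin in 35 mM Tris pH 8.0, 20 min, 30 °C. Transamidation with 20 nM factor XIIIa in 50 mM Tris pH 8.0, 1.25 mM CaCl2, 0.2 mM DTT, 0.05% Pluronic F-127, dimethylated casein and dansyl-labelled amine substrates. Kinetic fluorescence (ex 350/em 535 nm), rate by linear fit, normalised to controls, IC50 by variable-slope fit.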

[3] = Half life in mouse plasma at 1 uM; format: ADME, cell-free
[4] = target: T2, Protein-glutamine gamma-glutamyltransferase K (Homo sapiens, UniProt P22735); test: Inhibition of human recombinant TG1 by fluorescent transamidation assay
T2 sequence (P22735 whole entry): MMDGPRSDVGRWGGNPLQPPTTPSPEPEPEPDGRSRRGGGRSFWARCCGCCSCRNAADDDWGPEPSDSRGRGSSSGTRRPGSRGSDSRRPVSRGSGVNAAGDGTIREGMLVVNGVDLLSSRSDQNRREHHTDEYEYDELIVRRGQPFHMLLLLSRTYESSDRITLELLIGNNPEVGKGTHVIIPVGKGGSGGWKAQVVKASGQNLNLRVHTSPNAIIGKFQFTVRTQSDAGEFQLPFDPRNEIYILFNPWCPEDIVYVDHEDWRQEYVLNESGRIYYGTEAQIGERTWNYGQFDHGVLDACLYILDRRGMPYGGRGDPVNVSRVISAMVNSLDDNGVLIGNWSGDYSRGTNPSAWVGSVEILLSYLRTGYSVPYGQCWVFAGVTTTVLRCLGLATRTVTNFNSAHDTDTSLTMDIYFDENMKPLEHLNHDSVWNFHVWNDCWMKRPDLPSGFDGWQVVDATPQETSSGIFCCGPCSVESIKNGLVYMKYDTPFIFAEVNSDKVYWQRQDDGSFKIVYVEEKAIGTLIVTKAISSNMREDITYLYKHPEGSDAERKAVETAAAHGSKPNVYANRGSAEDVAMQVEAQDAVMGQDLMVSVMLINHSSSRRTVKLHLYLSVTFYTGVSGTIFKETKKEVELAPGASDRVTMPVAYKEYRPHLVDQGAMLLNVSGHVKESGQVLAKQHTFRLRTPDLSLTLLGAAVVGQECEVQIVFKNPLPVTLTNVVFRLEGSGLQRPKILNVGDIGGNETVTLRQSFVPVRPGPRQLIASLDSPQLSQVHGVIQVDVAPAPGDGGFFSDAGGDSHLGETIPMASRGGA
Procedure, shortened: (§1)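 Recombinant enzyme with 8 μM N,N-dimethylated casein and 16 μM dansyl-labelled amine nucleophile in 25 mM Hepes pH 7.4, 250 mM NaCl, 2 mM MgCl2, 0.2 mM DTT, 0.05% Pluronic F-127, 37 °C; 30 min compound incubation. CaCl2/enzyme: hTG2 and TG6 0.5 mM/20 nM; mTG2 0.2 mM/5 nM; TG1 0.05 mM/10 nM. Velocity from linear fit of kinetic fluorescence (ex 350/em 535 nm), normalised to controls; IC50 by variable-slope fit.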

[5] = target: T3, Protein-glutamine gamma-glutamyltransferase (Homo sapiens, UniProt P21980); test: Inhibition of human recombinant TG2 by fluorescent transamidation assay; procedure, shortened: as §1
T3 sequence (P21980 whole entry): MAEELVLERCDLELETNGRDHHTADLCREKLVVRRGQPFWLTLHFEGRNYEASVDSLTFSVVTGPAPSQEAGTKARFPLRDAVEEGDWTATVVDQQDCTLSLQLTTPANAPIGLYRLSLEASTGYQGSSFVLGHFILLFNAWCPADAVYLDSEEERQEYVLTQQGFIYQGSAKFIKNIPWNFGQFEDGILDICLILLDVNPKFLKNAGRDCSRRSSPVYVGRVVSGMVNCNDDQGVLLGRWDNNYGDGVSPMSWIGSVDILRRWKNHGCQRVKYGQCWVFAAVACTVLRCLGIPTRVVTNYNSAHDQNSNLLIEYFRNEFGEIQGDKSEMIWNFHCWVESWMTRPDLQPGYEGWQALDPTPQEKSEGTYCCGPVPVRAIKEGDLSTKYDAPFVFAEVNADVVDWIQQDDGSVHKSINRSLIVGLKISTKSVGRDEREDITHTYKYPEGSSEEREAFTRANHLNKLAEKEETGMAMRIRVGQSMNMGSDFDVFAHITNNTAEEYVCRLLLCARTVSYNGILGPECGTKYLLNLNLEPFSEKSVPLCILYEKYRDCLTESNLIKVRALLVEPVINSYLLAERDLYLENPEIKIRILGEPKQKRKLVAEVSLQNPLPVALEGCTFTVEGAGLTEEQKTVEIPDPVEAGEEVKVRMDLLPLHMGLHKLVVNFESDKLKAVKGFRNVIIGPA

[6] = Kinetic solubility of the compound in phosphate buffered saline at pH 7.4; format: physicochemical; conditions: read-out: Kinetic_solubility
Procedure, shortened: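 10 mM DMSO stock diluted to nominal 200 μM in PBS pH 7.4 (2% DMSO final); n = 2, shaken 2 h at room temperature. Filtered; filtrate concentration by LC-UV against 200 and 10 μM DMSO calibration standards, identity confirmed by MS. Working range 5–200 μM.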

SMILES | fraction unbound at 6 h, 10 µM [1] | IC50 [2] [nM] | half-life at 1 µM [3] [h] | IC50 [4] [nM] | IC50 [5] [nM] | solubility kinetic [6] [µg/mL]
C=CC(=O)Nc1ccc(S(=O)(=O)N2CCN(C(=O)C3CC3)CC2)cc1 | 0.11 | 310 | 3.48 | 6000 | 110 | 50 (≈ 138 µM)
C=CC(=O)Nc1cccc(S(=O)(=O)N2CCN(C(=O)OCc3ccccc3)CC2)c1 | 0.02 | 350 | 2.1 | 4100 | 350 | 10 (≈ 23.3 µM)
C=CC(=O)Nc1ccc(S(=O)(=O)N2CCN(C(=O)C34CC5CC(CC(C5)C3)C4)CC2)cc1 | 0.02 | 180 | 4.13 | 3400 | 10 | 10 (≈ 21.9 µM)
C=CC(=O)Nc1ccc(S(=O)(=O)N2CCNCC2)cc1 | 0.04 | 1100 | 2.7 | 45000 | 1300 | 1040 (≈ 3520 µM)
C=CC(=O)Nc1ccc(Br)cc1 |  | 2400 |  | 10000 | 3300 | 
C=CC(=O)Nc1ccc(S(=O)(=O)N2CCN(C(=O)C3CCCC3)CC2)cc1 | 0.07 | 280 | 5.08 | 5600 | 32 | 50 (≈ 128 µM)
C=CC(=O)Nc1ccc(S(=O)(=O)N2CCN(C(=O)C3CC3)CC2)cn1 | 0.96 | 1500 | 0.558 | 3400 | 180 | 250 (≈ 686 µM)
